In ChEMBL document CHEMBL2029225, “Synthesis of marine-derived 3-alkylpyridinium alkaloids with potent antiprotozoal activity” (ACS Med Chem Lett, 2011):
Calls of active or inactive are those of the source. The rule behind the calls is not given here.

Tests used:
[1] = test system: Trypanosoma brucei brucei; experiment: Antitrypanosomal activity against Trypanosoma brucei brucei 427 at 1 uM after 48 hrs by hemocytometry; format: functional, organism-based
Summary of the method: (§1)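 Reversibility test: bloodstream-form T. brucei cultures seeded at 2 × 10⁴ cells, compound added at t = 0 h. Compound was washed out after 24 h or 48 h, or left in. Growth was monitored over 72 h against drug-free controls.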

[2] = test system: Trypanosoma brucei brucei; experiment: Antitrypanosomal activity against Trypanosoma brucei brucei 427 at 0.1 uM after 72 hrs by hemocytometry; format: functional, organism-based; summary of the method: as §1
[3] = test system: Trypanosoma brucei brucei; experiment: Antitrypanosomal activity against bloodstream form of Trypanosoma brucei brucei 427 (BS221) after 72 hrs by alamar blue assay; format: functional, organism-based
[4] = test system: Trypanosoma brucei brucei; experiment: Antitrypanosomal activity against TbAt1-deficient bloodstraem form of Trypanosoma brucei brucei 427 (BS221) after 72 hrs by alamar blue assay; format: functional, organism-based
[5] = test system: Trypanosoma brucei brucei; experiment: Antitrypanosomal activity against TbAt1-deficient bloodstraem form Trypanosoma brucei brucei B48 after 72 hrs by alamar blue assay; format: functional, organism-based; settings: B48, 72 h
[6] = test system: Leishmania major; experiment: Antileishmanial activity against promastigotes of Leishmania major Friedlin after 72 hrs by alamar blue assay; format: functional, organism-based
[7] = test system: Leishmania mexicana; experiment: Antileishmanial activity against amastigotes of Leishmania mexicana MNYC/BZ/62/M379 after 72 hrs by alamar blue assay; format: functional, organism-based; settings: MNYC/BZ/62/M379, 72 h
[8] = test system: Plasmodium falciparum; experiment: Antiplasmodial activity against Plasmodium falciparum 3D7 assessed as inhibition of [3H]hypoxanthine incorporation after 18 hrs by liquid scintillation counting; format: functional, organism-based
[9] = test system: HEK-293T; experiment: Cytotoxicity against human HEK293T cells after 72 hrs by alamar blue assay; format: cell-based
[10] = Selectivity ratio of EC50 for human HEK293 cells to EC50 for bloodstream form of Trypanosoma brucei brucei 427 (BS221); format: ADME, cell-based; settings: read-out: Ratio EC50
[11] = Selectivity ratio of EC50 for human HEK293 cells to EC50 for TbAt1-deficient bloodstraem form of Trypanosoma brucei brucei 427 (BS221); format: ADME, cell-based; settings: read-out: Ratio EC50
[12] = test system: Trypanosoma brucei brucei; experiment: Antitrypanosomal activity against bloodstream form of Trypanosoma brucei brucei 427 (BS221) assessed as increased propidium iodide uptake at 50 to 100 uM after 30 mins by real-time cell lysis assay; format: functional, organism-based
Summary of the method: (§2)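 Real-time lysis assay with bloodstream-form T. brucei: propidium iodide in the medium fluoresces only on binding DNA/RNA in membrane-compromised cells. Fluorescence was followed for up to 8 h across a range of concentrations. The read-out was the time to reach 80% lysis versus concentration.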

[13] = test system: Trypanosoma brucei brucei; experiment: Antitrypanosomal activity against bloodstream form of Trypanosoma brucei brucei 427 (BS221) assessed as increased propidium iodide uptake at >/=100 times EC50 after 8 hrs by real-time cell lysis assay; format: functional, organism-based; summary of the method: as §2
[14] = test system: Trypanosoma brucei brucei; experiment: Antitrypanosomal activity against bloodstream form of Trypanosoma brucei brucei s427 assessed as increase in propidium iodide uptake at 0.3 to 1 uM up to 48 hrs by flow cytometry; format: functional, organism-based
Summary of the method: (§3)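 Bloodstream-form T. brucei cultures were exposed to compound for up to 48 h, with duplicate samples taken at 24 and 48 h. Lysis sample: PI added directly for 10 min. DNA-content sample: fixed in 70% methanol or permeabilized with digitonin, RNase-treated, then PI-stained. 10000 cells were counted per panel by flow cytometry, and the experiment was run three times.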

[15] = test system: Trypanosoma brucei brucei; experiment: Antitrypanosomal activity against bloodstream form of Trypanosoma brucei brucei s427 assessed as DNA fragmentation at 0.3 to 1 uM up to 48 hrs by flow cytometry; format: functional, organism-based; summary of the method: as §3
[16] = test system: Trypanosoma brucei brucei; experiment: Antitrypanosomal activity against digitonin permeabilized bloodstream form of Trypanosoma brucei brucei s427 assessed as DNA fragmentation at 0.3 to 1 uM up to 48 hrs by flow cytometry; format: functional, organism-based; summary of the method: as §3
[17] = test system: Trypanosoma brucei brucei; experiment: Antitrypanosomal activity against digitonin permeabilized bloodstream form of Trypanosoma brucei brucei s427 assessed as increase in propidium iodide uptake at 0.3 to 1 uM up to 48 hrs by flow cytometry; format: functional, organism-based; summary of the method: as §3
[18] = test system: Trypanosoma brucei brucei; experiment: Antitrypanosomal activity against digitonin permeabilized bloodstream form of Trypanosoma brucei brucei s427 assessed as decrease in 2C/4C DNA content by DAPI staining-based fluorescent microscopy; format: functional, organism-based
[19] = test system: Trypanosoma brucei brucei; experiment: Antitrypanosomal activity against Trypanosoma brucei brucei 427 at 10 uM after 24 hrs by hemocytometry; format: functional, organism-based; summary of the method: as §1
[20] = Selectivity ratio of EC50 for human HEK293 cells to EC50 for Plasmodium falciparum 3D7; format: ADME, cell-based; settings: read-out: Ratio EC50
[21] = test system: Trypanosoma brucei brucei; experiment: Antitrypanosomal activity against bloodstream form of Trypanosoma brucei brucei 427 (BS221) assessed as increased propidium iodide uptake at 10 to 50 times EC50 after by real-time cell lysis assay; format: functional, organism-based; summary of the method: as §2
[22] = test system: Trypanosoma brucei brucei; experiment: Antitrypanosomal activity against bloodstream form of Trypanosoma brucei brucei 427 (BS221) assessed as increased propidium iodide uptake at 780 nM after 3 hrs by real-time cell lysis assay; format: functional, organism-based; summary of the method: as §2
[23] = Selectivity ratio of EC50 for human HEK293 cells to EC50 for Leishmania major Friedlin; format: ADME, cell-based; settings: read-out: Ratio EC50
[24] = Selectivity ratio of EC50 for human HEK293 cells to EC50 for Leishmania mexicana MNYC/BZ/62/M379; format: ADME, cell-based; settings: read-out: Ratio EC50

SMILES | EC50 [3] [nM] | EC50 [4] [nM] | EC50 [5] [nM] | EC50 [6] [nM] | EC50 [7] [nM] | EC50 [8] [nM] | EC50 [9] [nM] | Activity [12] | Activity [13] | further results
COc1ccc(C[n+]2cccc(CCCCCCCCCCCCCO)c2)cc1 | 49 | 84 | 62 | 320 | 650 | 240 | 21000 | Active | Active | Activity [1]: Active; Activity [2]: inactive; selectivity ratio [10]: 437; selectivity ratio [11]: 437; Activity [14]: inactive; Activity [15]: inactive; Activity [16]: inactive; Activity [17]: inactive; Activity [18]: inactive; Activity [19]: Active
COc1ccc(C[n+]2cccc(CCCCCCCCCCCCCI)c2)cc1 | 190 | 480 | 200 | 1000 | 400 | 220 | 41000 | Active | Active | –
NCCS[As](SCCN)c1ccc(Nc2nc(N)nc(N)n2)cc1 | 3.9 | 7.8 | 210 | – | – | – | – | – | – | –
OCCCCCCCCCCCCCc1ccc[n+](CCCCCCCCCCCCCc2ccc[n+](CCCCCCCCCCCCCc3cccnc3)c2)c1 | 220 | 270 | 250 | 850 | 190 | 68 | 16000 | Active | – | selectivity ratio [20]: 237; Activity [21]: Active
OCCCCCCCCCCCCCc1ccc[n+](CCCCCCCCCCCCCc2ccc[n+](CCCCCCCCCCCCCc3ccc[n+](CCCCCCCCCCCCCc4cccnc4)c3)c2)c1 | 310 | 410 | 330 | 1100 | 230 | 160 | 11000 | Active | – | Activity [21]: Active
OCCCCCCCCCCCCCc1ccc[n+](CCCCCCCCCCCCCc2cccnc2)c1 | 400 | 620 | 300 | 1600 | 340 | 140 | 25000 | Active | – | Activity [22]: Active
N=C(N)c1ccc(/N=N/Nc2ccc(C(=N)N)cc2)cc1 [DIMINAZEN ACETURATE] | 260 | 7900 | – | – | 24000 | – | – | – | – | –
C[n+]1cccc(CCCCCCCCCCCCCI)c1 | 86 | 180 | 110 | 310 | 280 | 260 | 47000 | Active | Active | selectivity ratio [10]: 540; selectivity ratio [11]: 540; selectivity ratio [23]: 149; selectivity ratio [24]: 149; Activity [14]: inactive; Activity [15]: inactive; Activity [16]: inactive; Activity [17]: inactive; Activity [18]: inactive; Activity [19]: Active
